Consider 15 compounds from ChEMBL document CHEMBL1145957 (J Med Chem, 2003).

pEC50: −log10 of the molar value.

The subject of assay [1] is Trypanosoma brucei. The experiment in a line: Effective concentration in vitro against the bloodstream trypomastigote form of Trypanosoma brucei. The class given is functional, organism-based. The method in brief: (§1)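 T. brucei brucei AnTat 1.9 bloodstream forms kept cell-free at 10⁵ trypanosomes/mL. Drug added in 10-fold dilutions, 50 to 0.01 μM final, 16 replicates per dilution and control. Incubated 48 h at 37 °C, 5% CO2.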

Assay [2] concerns Trypanosoma brucei. The experiment in a line: Minimum effective concentration in vitro against the bloodstream trypomastigote form of Trypanosoma brucei. Format: functional. To be noted: read-out: MEC. In outline:
as §1

The test system of assay [3] is Trypanosoma cruzi. The experiment in a line: In vitro percent inhibition against mouse peritoneal macrophages infected with Trypanosoma cruzi at 3.1 uM concentration. Format: functional. In outline: (§2)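 Mouse peritoneal macrophages seeded at 30 000 cells/well. After 24 h, about 100 000 T. cruzi Tulahen CL2 trypomastigotes per well added with 2-fold drug dilutions. Incubated 4 days at 37 °C, 5% CO2; uninfected cultures treated alike. Reduction of total parasite load (free trypomastigotes plus intracellular amastigotes) versus untreated controls scored microscopically.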

The test system of assay [4] is Homo sapiens (MRC-5 cells). The experiment in a line: Concentration that cause cytotoxicity at 6.2 uM concentration.
For assay [5], the system named is Leishmania infantum. The experiment in a line: In vitro percent inhibition against mouse peritoneal macrophages infected with Leishmania infantum at 12.5 uM concentration. Format: functional. In outline:
(§3)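 Primary mouse peritoneal macrophages seeded at 30 000 cells/well. After 24 h, spleen-derived L. infantum (MOHM/MA BE/67) amastigotes added at a 10:1 infection ratio with 2-fold drug dilutions. Incubated 5 days at 37 °C, 5% CO2; uninfected cultures treated in parallel. Total parasite load or infected-macrophage count scored microscopically on Wright-stained slides, versus untreated controls.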

For assay [6], the system named is Homo sapiens (MRC-5 cells). Briefly: Concentration that cause cytotoxicity at 12.5 uM concentration.
Assay [7] deals with Trypanosoma cruzi. Briefly: In vitro percent inhibition against mouse peritoneal macrophages infected with Trypanosoma cruzi at 6.2 uM concentration. Format: functional. The method in brief: as §2
For assay [8], the system named is Trypanosoma cruzi. Briefly: In vitro percent inhibition against mouse peritoneal macrophages infected with Trypanosoma cruzi at 12.5 uM concentration. Format: functional. The method in brief:
as §2

Assay [9] has as its system Leishmania infantum. The experiment in a line: In vitro percent inhibition against mouse peritoneal macrophages infected with Leishmania infantum at 6.2 uM concentration. The class given is functional. The method in brief:
as §3

Assay [10] deals with Leishmania infantum. Briefly: In vitro percent inhibition against mouse peritoneal macrophages infected with Leishmania infantum at 3.1 uM concentration. Format: functional. In outline: as §3
Assay [11] relates to Leishmania infantum. The experiment in a line: In vitro percent inhibition against mouse peritoneal macrophages infected with Leishmania infantum at 25 uM concentration. The class given is functional. In outline:
as §3

Assay [12] has as its system Homo sapiens (MRC-5 cells). The experiment in a line: Concentration that cause cytotoxicity at 25 uM concentration.
For assay [13], the system named is Trypanosoma cruzi. Briefly: In vitro percent inhibition against mouse peritoneal macrophages infected with Trypanosoma cruzi at 25 uM concentration. Format: functional. The method in brief:
as §2

Assay [14] deals with Homo sapiens (MRC-5 cells). Briefly: Concentration that cause cytotoxicity at 3.1 uM concentration.
Assay [15] deals with Trypanosoma cruzi. Briefly: In vitro percent inhibition against mouse peritoneal macrophages infected with Trypanosoma cruzi at 25 uM concentration; Toxic for macrophage. The class given is functional, organism-based. The method in brief: as §2
Assay [16] concerns Homo sapiens (MRC-5 cells). The experiment in a line: Concentration that cause cytotoxicity at 1.5 uM concentration.
The test system of assay [17] is Leishmania infantum. The experiment in a line: In vitro percent inhibition against mouse peritoneal macrophages infected with Leishmania infantum at 25 uM concentration; Toxic for macrophage. Format: functional, organism-based. In outline:
as §3

Assay [18] concerns Homo sapiens (MRC-5 cells). Briefly: Concentration that cause cytotoxicity at 12.5 uM concentration in human MRC-5 cells.
For assay [19], the system named is Homo sapiens (MRC-5 cells). The experiment in a line: Concentration that cause cytotoxicity at 25 uM concentration in human MRC-5 cells.
The test system of assay [20] is Homo sapiens (MRC-5 cells). The experiment in a line: Concentration that cause cytotoxicity at 6.2 uM concentration in human MRC-5 cells.
Assay [21] concerns Homo sapiens (MRC-5 cells). The experiment in a line: Concentration that cause cytotoxicity at 3.1 uM concentration in human MRC-5 cells.
Assay [22] deals with Trypanosoma cruzi. The experiment in a line: Percent inhibition in vitro against intracellular form of Trypanosoma cruzi at 90 uM concentration. Format: functional. The method in brief: (§4)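 T. cruzi Y strain (MHOM/BR/OO/Y) trypomastigotes, grown in L6 myoblast cultures, infect mouse peritoneal macrophages in medium with drug from 90 to 3 μM. Incubation 72 h at 37 °C. Activity read as percent of infected macrophages in treated cultures.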

The subject of the next assay is Leishmania donovani. Briefly: Percent inhibition in vitro against intracellular form of Leishmania donovani at 90 uM concentration. The class given is functional. In outline: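 Hamster-spleen-derived L. donovani (MHOM/ET/67/L82) amastigotes infect mouse peritoneal macrophages in chamber slides. Infected cells kept with drug across 90–3 μM in quadruplicate for 7 days at 37 °C. Activity taken as percentage of macrophages cleared of amastigotes; sodium stibogluconate served as positive control.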

Assay [23] deals with Trypanosoma cruzi. The experiment in a line: Percent inhibition in vitro against intracellular form of Trypanosoma cruzi at 10 uM concentration. The class given is functional. The method in brief:
as §4

Assay [24] deals with Trypanosoma cruzi. The experiment in a line: Percent inhibition in vitro against intracellular form of Trypanosoma cruzi at 30 uM concentration. Format: functional. The method in brief: as §4
In assay [25] the test system is Trypanosoma cruzi. The experiment in a line: Effective dose against Trypanosoma cruzi. The class given is functional.
For assay [26], the system named is Trypanosoma cruzi. Briefly: Percent inhibition in vitro against intracellular form of Trypanosoma cruzi at 3 uM concentration. Format: functional. The method in brief: as §4

Consider `Cc1nc(-c2nnc(N)s2)n(C)c1[N+](=O)[O-]`, for which the pEC50 (usually −log10 of the EC50, conventionally taken in molar units) in the assay with Trypanosoma brucei [1] is less than 4.39. In the assay with Trypanosoma brucei [2], the minimal effective concentration was more than 41 µM.

Compound `Cn1c(-c2nnc(N)s2)nc(C(F)(F)F)c1[N+](=O)[O-]` showed a pEC50 with Trypanosoma brucei [1] of 4.60. Further, the minimal effective concentration in the assay on Trypanosoma brucei [2] was more than 34 µM.

`Cn1c(-c2nnc(N)s2)nc(Sc2ccccc2)c1[N+](=O)[O-]`: the inhibition at 3.1 µM in the assay with Trypanosoma cruzi [3] and with Leishmania infantum [10] was 0% in each case. Besides, the inhibition at 6.2 µM (in [4]; in the assay on Trypanosoma cruzi [7]; in the assay on Leishmania infantum [9]) was 0% throughout. The inhibition (usually the percentage by which the read-out fell short of the control) at 12.5 µM in the assay with Leishmania infantum [5] stood at 0%; in assay [6], 3%; in the assay with Trypanosoma cruzi [8], 60%. Moreover, the inhibition at 25 µM with Leishmania infantum [11] was determined as 0%; in [12], 40%; in the assay with Trypanosoma cruzi [13], 80%.

In the assay with Trypanosoma brucei [1], `Cc1ccc(C(=O)Nc2ccc(S(=O)(=O)O)c3cc(S(=O)(=O)O)cc(S(=O)(=O)O)c23)cc1NC(=O)c1cccc(NC(=O)Nc2cccc(C(=O)Nc3cc(C(=O)Nc4ccc(S(=O)(=O)O)c5cc(S(=O)(=O)O)cc(S(=O)(=O)O)c45)ccc3C)c2)c1` [SURAMIN] showed a pEC50 of 7.70. In the assay on Trypanosoma brucei [2], the minimal effective concentration is 0.8 µM.

In turn, `Cn1c(-c2nnc(N)s2)nc(Br)c1[N+](=O)[O-]` showed a negative-log EC50 (pEC50) in the assay with Trypanosoma brucei [1] of 6.30. The minimal effective concentration with Trypanosoma brucei [2] worked out at 3.3 µM.

For `Cn1c([N+](=O)[O-])cnc1S(C)(=O)=O`, the inhibition at 3.1 µM with Trypanosoma cruzi [3] was found to be 0%; in assay [14], 28%; in the assay with Leishmania infantum [10], 0%. In addition, the inhibition at 12.5 µM with Leishmania infantum [5] is 0%; in [6] it was 29%; in the assay with Trypanosoma cruzi [8] it was 0%. Also, the negative-log EC50 (pEC50) with Trypanosoma brucei [1] is 5.10. Further, the minimal effective concentration in the assay on Trypanosoma brucei [2] is more than 49 µM. Moreover, the inhibition at 6.2 µM with Trypanosoma cruzi [7] and in the assay on Leishmania infantum [9] was 0% in each case. Moreover, the inhibition entry in the assay on Trypanosoma cruzi [15] and with Leishmania infantum [17] was “Toxic for macrophage” each time. Moreover, the inhibition at 1.5 µM in assay [16] was determined as 21%. In addition, the inhibition at 25 µM in assay [12] is 85%.

As to `Cn1c([N+](=O)[O-])cnc1-c1nnc(NC(=O)CCCC(=O)NC2C(O)OC(CO)C(O)C2O)s1` (centres undefined), the inhibition at 3.1 µM was found to be 20% in the assay on Trypanosoma cruzi [3] and 0% in the assay on Leishmania infantum [10]. In addition, the inhibition at 12.5 µM turned out to be 0% in the assay with Leishmania infantum [5] and 99% in the assay on Trypanosoma cruzi [8]. Moreover, the figures for the inhibition at 6.2 µM in the assay with Trypanosoma cruzi [7] and with Leishmania infantum [9] were 60% and 0%, respectively. The inhibition at 25 µM in the assay with Leishmania infantum [11] amounted to 0%; with Trypanosoma cruzi [13] it was 99%.

Take `Nc1nnc(-c2ccc([N+](=O)[O-])o2)o1`: the minimal effective concentration with Trypanosoma brucei [2] is more than 51 µM.

Take `Cn1c([N+](=O)[O-])cnc1-c1nnc(NC(=O)C(F)(F)F)s1`: the minimal effective concentration with Trypanosoma brucei [2] turned out to be 31 µM.

Regarding `NC(=O)N/N=C/c1ccc([N+](=O)[O-])o1` [NITROFURAZONE], the Inhibition in [18], in [19], in [20] and in assay [21] was 0% in each case. Moreover, the minimal effective concentration in the assay on Trypanosoma brucei [2] was found to be 5 µM. In addition, the results for the inhibition at 6.2 µM with Trypanosoma cruzi [7] and in the assay with Leishmania infantum [9] were 40% and 0%, respectively. Moreover, the inhibition at 25 µM stood at 0% in the assay on Leishmania infantum [11] and 99% in the assay with Trypanosoma cruzi [13].

For `CC(=O)Nc1nnc(-c2ncc([N+](=O)[O-])n2C)s1`, the inhibition at 3.1 µM came out at 99% in the assay with Trypanosoma cruzi [3] and 0% with Leishmania infantum [10]. Further, the results for the inhibition at 6.2 µM (in assay [4]; in the assay with Trypanosoma cruzi [7]; in the assay on Leishmania infantum [9]) were 0%, 99% and 0%, respectively. Further, the results for the inhibition at 12.5 µM (in the assay on Leishmania infantum [5]; in [6]; in the assay with Trypanosoma cruzi [8]) were 40%, 0% and 99%, respectively. In the assay with Trypanosoma brucei [1], this compound gave a pEC50 of 6.70. Besides, the minimal effective concentration with Trypanosoma brucei [2] is 1.6 µM. The values for the inhibition at 25 µM (with Leishmania infantum [11]; in [12]; in the assay with Trypanosoma cruzi [13]) were 40%, 0% and 99%, respectively.

`Cn1c(-c2nnc(N)s2)nc(N2CCCCC2)c1[N+](=O)[O-]`: the inhibition at 90 µM worked out at 41% in the assay with Trypanosoma cruzi [22] and 0% in the assay with Leishmania donovani. For the same compound, in the assay on Trypanosoma cruzi [23], 10 µM produced 0% inhibition. In addition, 30 µM produced 3% inhibition in the assay on Trypanosoma cruzi [24].

As to `Nc1nnc(-c2ccc([N+](=O)[O-])o2)s1`, the inhibition at 6.2 µM in assay [4] worked out at 0%; in the assay with Trypanosoma cruzi [7], 95%; in the assay with Leishmania infantum [9] it was 0%. For the same compound, testing at 3.1 µM in assay [14] gave an inhibition of 0%. Also, the inhibition at 12.5 µM in assay [6] was 0%. The inhibition at 25 µM in the assay with Leishmania infantum [11] is 40%; in assay [12] it was 4%.

Compound `Cn1c([N+](=O)[O-])cnc1/C=N/N=C(/N)S` had an inhibition at 90 µM in the assay with Trypanosoma cruzi [22] of 99%. In addition, in the assay with Trypanosoma cruzi [25], the ED50 was 3.3 µM. Further, 10 µM produced 71% inhibition with Trypanosoma cruzi [23]. Also, the inhibition at 3 µM with Trypanosoma cruzi [26] turned out to be 54%. In the assay with Trypanosoma cruzi [24], the inhibition at 30 µM amounted to 93%.

Take `N/C(S)=N/N=C/c1ccc([N+](=O)[O-])s1`: the inhibition at 6.2 µM in assay [4] was 0%; with Trypanosoma cruzi [7], 40%; in the assay with Leishmania infantum [9], 0%. Also, 3.1 µM produced 0% inhibition in assay [14]. In assay [6], this compound showed an inhibition at 12.5 µM of 0%. Besides, the inhibition at 25 µM with Leishmania infantum [11] was found to be 40%; in assay [12] it was 0%; in the assay on Trypanosoma cruzi [13] it was 90%.
